From ChEMBL document CHEMBL1136924 (J Med Chem, 2009)
The source made the active and inactive calls. The rule behind the calls is not given here.

Experiments:
[1] = Plasma concentration in CD1 albino mouse at 5 mg/kg, ip after 15 mins; format: ADME, organism-based; set-up: dose 5 mg/kg, route intraperitoneal
Outline: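 Male CD1 mice (25-30 g) given ip 5 or 20 mg/kg, killed at set times; trunk blood plasma and brain collected. Solid-phase C18 extraction with internal standard, HPLC-UV at 240 nm. Quantification limits about 0.25 nmol/mL plasma, 0.5 nmol/g brain. Three mice per point. Half-life 0.693/β; clearance dose·F/AUC.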

[2] = molecular target: T1, 5-hydroxytryptamine receptor 3A (Rattus norvegicus, UniProt P35563); assay: Displacement of [3H]LY278584 from 5HT3 receptor in rat cortical homogenate
T1 sequence (P35563 whole entry): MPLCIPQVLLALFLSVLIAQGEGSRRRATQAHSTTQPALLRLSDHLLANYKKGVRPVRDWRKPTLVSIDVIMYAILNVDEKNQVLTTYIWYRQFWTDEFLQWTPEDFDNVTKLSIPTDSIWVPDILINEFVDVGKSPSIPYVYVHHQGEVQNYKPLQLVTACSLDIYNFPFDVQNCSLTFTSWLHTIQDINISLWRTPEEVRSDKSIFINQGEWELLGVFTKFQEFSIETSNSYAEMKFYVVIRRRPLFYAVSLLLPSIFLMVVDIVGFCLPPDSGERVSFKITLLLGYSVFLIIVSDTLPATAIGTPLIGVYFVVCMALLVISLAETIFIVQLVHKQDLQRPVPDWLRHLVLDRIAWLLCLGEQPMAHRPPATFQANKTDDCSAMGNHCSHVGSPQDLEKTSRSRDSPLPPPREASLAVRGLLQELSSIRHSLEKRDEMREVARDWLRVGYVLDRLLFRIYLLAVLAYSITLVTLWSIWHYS

[3] = molecular target: 5-hydroxytryptamine receptor 4 (Cavia porcellus, UniProt O70528); assay: Displacement of [3H]GR-113808 from 5HT4 receptor in guinea pig striatum
Sequence of 5-hydroxytryptamine receptor 4 (O70528 whole entry): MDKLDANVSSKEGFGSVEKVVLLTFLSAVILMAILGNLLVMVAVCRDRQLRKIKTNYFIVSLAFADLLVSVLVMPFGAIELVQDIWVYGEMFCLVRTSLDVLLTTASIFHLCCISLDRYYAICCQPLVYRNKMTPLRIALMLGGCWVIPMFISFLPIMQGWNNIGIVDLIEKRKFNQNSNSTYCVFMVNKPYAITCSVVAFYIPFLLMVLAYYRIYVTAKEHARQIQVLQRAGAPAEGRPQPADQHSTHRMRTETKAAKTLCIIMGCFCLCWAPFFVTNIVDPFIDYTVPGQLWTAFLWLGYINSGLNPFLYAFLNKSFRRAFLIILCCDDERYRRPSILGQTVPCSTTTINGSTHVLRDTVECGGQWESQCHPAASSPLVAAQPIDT

[4] = molecular target: T2, Adrenergic receptor alpha-1 (Rattus norvegicus, UniProt P15823+P23944+P43140); assay: Displacement of [3H]prazosin from adrenergic alpha1 receptor in rat cortex
T2 sequence (P15823 whole entry): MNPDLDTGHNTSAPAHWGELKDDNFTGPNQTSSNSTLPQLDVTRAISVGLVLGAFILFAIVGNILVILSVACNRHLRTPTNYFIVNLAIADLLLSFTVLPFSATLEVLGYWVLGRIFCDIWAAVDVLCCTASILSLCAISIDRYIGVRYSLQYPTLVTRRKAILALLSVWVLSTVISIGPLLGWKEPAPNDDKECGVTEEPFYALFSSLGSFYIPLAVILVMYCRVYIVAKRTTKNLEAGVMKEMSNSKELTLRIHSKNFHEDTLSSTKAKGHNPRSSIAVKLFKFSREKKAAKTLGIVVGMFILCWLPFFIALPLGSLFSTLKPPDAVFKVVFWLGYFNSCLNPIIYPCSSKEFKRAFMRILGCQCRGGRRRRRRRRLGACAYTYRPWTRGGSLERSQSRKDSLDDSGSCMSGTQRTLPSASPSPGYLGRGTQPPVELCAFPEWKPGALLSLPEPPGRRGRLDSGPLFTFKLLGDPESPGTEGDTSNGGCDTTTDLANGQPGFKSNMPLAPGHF
T2 sequence (P23944 whole entry): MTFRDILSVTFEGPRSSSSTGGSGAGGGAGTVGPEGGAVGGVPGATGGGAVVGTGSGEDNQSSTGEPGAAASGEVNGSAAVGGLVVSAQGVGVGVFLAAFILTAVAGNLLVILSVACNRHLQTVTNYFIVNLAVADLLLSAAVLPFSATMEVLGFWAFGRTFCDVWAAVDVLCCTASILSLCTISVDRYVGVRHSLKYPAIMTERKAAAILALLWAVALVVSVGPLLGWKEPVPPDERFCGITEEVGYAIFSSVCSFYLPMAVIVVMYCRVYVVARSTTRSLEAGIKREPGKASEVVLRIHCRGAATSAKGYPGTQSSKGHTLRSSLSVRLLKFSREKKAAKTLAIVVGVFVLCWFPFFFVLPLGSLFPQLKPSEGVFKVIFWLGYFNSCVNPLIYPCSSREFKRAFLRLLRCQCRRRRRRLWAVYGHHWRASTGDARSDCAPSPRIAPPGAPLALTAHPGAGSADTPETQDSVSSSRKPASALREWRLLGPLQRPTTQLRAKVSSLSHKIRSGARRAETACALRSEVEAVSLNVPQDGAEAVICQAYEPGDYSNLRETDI
T2 sequence (P43140 whole entry): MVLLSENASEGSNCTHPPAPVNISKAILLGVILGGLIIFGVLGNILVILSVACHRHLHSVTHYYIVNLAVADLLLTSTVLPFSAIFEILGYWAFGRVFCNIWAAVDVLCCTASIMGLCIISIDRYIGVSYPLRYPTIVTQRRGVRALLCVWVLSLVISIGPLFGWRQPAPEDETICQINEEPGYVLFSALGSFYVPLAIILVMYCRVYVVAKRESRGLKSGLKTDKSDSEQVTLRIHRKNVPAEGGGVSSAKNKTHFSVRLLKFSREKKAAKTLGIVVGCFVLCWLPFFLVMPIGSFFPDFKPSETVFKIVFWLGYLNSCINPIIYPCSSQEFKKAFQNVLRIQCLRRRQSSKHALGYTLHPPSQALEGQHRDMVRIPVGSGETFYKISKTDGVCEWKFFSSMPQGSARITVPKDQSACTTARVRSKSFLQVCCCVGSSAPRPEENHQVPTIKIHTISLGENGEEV

[5] = molecular target: T3, 5-hydroxytryptamine receptor 3A (Cavia porcellus) (UniProt O70212); assay: Agonist activity at 5HT3 receptor in voltage-stimulated guinea pig left atrium assessed as positive inotropic potency at 100 uM; format: functional, tissue-based; details: Cardiac atrium
T3 sequence (whole entry): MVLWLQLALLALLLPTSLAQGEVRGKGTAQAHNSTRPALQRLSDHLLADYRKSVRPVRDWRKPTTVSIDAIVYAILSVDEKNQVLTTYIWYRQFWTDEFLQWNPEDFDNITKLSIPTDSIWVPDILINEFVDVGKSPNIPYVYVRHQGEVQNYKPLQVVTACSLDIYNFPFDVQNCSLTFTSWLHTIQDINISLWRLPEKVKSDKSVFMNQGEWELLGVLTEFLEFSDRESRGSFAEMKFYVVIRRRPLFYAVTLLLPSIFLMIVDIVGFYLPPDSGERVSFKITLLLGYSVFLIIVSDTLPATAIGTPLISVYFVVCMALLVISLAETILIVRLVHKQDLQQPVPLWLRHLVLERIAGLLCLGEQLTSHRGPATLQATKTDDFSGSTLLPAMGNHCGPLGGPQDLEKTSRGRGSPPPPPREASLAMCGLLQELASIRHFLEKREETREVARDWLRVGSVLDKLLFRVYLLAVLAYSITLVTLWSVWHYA
Outline: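 Guinea pig left and right atria were hung in a 15 mL bath of PSS (pH 7.4, 95% O2-5% CO2, 35 °C) with ketanserin 1 µM. The right atrium beat spontaneously; the left was paced at 1 Hz. Cumulative doses (0.1-100 µM; DMSO ≤0.3%) were added after 45-60 min stabilization. Rate or isometric force was recorded. EC50 came from Probit analysis, n≥4. Intrinsic activity was taken relative to 5-HT.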

| SMILES | concentration at 0.25 h [1] [nM] | Ki [2] [µM] | Ki [3] [µM] | Ki [4] [µM] | pD2 [5] |
| --- | --- | --- | --- | --- | --- |
| N[C@@H](CN1CCN(c2nc3cc(F)ccc3n3cccc23)CC1)C(=O)O | 2000 | 0.0028 | > 10 | > 10 | inactive |
| N/C(CN1CCN(c2nc3cc(F)ccc3n3cccc23)CC1)=N\O |  | 0.0008 | > 10 | > 10 | inactive |
